Experimental findings from ChEMBL document CHEMBL4184138 (Bioorg Med Chem Lett, 2017) are described below.

A short description of series [1]: Half life in Kunming mouse 15% brain homogenate at 500 uM by RP-HPLC analysis. In kind it is ADME, tissue-based. The method, boiled down:
(§1)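 Peptide stability was measured by incubation in 15% mouse brain homogenate or in mouse plasma, and the half-life was determined for each matrix.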

Series [2] has as its target Mu-type opioid receptor (Rattus norvegicus, UniProt P33535). As to the kind of experiment: Displacement of [3H]-DAMGO from mu opioid receptor in Wistar rat brain membranes preincubated for 1 hr measured after 1hr by scintillation counting method. In kind it is cell membranes, Membrane. Summed up: (§2)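 Opioid receptor binding done on rat brain membranes. Affinity values are given as mean ± SEM of 8-12 measurements.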

The nature of series [3]: Half life in Kunming mouse plasma at 500 uM by RP-HPLC analysis. Format: ADME, cell-free. Summed up:
as §1

Series [4] concerns Mus musculus. As to the kind of experiment: Antinociceptive activity in Kunming mouse assessed as increase in latency to withdrawal by measuring AUC at 20 nmol/kg, i.c.v measured up to 45 mins post dose by tail-flick test. Format: functional, organism-based. Set-up: dose 20 nmol/kg, time < 0.75 hr. Summed up: (§3)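 Mouse tail-flick test. A single fixed dose was given, either 20 nmol/kg i.c.v. or 10 mg/kg s.c. Antinociception was followed as a time course, and the area under the effect-time curve (A.U.C) was calculated.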

Series [5] has as its system Mus musculus. In words: Antinociceptive activity in Kunming mouse assessed as increase in latency to withdrawal by measuring AUC at 10 mg/kg, sc measured up to 45 mins post dose by tail-flick test. In kind it is functional, organism-based. Set-up: dose 10 mg/kg, time < 0.75 hr. Summed up: as §3
Series [6] has as its target Delta-type opioid receptor (Rattus norvegicus, UniProt P33533). In words: Displacement of [3H]-DPDPE from delta opioid receptor in Wistar rat brain membranes preincubated for 3 hrs measured after 1 hr by scintillation counting method. Format: cell membranes, Membrane. The method, boiled down:
as §2

The species named for series [7] is Rattus norvegicus. In words: Selectivity ratio of Ki from delta opioid receptor in Wistar rat brain membranes to Ki from mu opioid receptor in Wistar rat brain membranes. In kind it is cell membranes.
For series [8], the system named is Mus musculus. In words: Antinociceptive activity in Kunming mouse assessed as increase in latency to withdrawal at 10 mg/kg, sc measured up to 5 to 45 mins post dose in presence of opioid antagonist naloxone by tail-flick test. In kind it is functional, organism-based.

The structures appear in SMILES notation. Activity calls are given as the source filed them. No cut-off for these calls is given here.

Sequence of Delta-type opioid receptor (P33533 whole entry): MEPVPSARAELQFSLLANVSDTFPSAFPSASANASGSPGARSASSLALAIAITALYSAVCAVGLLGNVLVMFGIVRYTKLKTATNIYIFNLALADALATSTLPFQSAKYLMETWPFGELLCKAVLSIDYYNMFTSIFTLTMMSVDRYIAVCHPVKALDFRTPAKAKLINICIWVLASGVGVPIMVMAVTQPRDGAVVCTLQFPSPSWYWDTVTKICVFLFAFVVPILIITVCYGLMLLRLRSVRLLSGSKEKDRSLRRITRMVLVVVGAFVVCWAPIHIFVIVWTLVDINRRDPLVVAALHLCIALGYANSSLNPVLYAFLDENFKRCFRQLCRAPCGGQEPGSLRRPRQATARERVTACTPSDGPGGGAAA
Sequence of Mu-type opioid receptor (P33535 whole entry): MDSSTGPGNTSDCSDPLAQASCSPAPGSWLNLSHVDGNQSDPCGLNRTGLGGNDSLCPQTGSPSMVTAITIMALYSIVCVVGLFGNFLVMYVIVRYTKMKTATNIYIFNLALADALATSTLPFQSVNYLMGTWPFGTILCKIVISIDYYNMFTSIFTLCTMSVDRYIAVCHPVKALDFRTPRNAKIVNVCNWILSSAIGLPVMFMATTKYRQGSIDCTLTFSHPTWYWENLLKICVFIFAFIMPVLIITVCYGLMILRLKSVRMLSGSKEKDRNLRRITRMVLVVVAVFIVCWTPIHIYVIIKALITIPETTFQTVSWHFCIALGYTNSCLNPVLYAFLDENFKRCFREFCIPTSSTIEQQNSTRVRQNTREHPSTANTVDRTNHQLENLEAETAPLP

With `C[C@@H](NC(=O)[C@H](Cc1ccc(O)cc1)NC(=N)N)C(=O)NCC(=O)N[C@@H](Cc1c[nH]c2ccccc12)C(=O)N[C@@H](Cc1ccccc1)C(N)=O`, the values for the half-life at 500 µM in series [1] and in series [3] were 7.4 h and 4.08 h, respectively. Further, the Ki in series [2] was determined as 0.00181 µM; in series [6] it was 3.87 µM. Further, the AUC in series [4] was 1160; in series [5], 631. Besides, in series [7], the Ratio Ki stood at 2140.
In the case of `C[C@@H](NC(=O)[C@H](Cc1ccc(O)cc1)NC(=N)N)C(=O)NCC(=O)N[C@@H](Cc1c[nH]c2ccccc12)C(=O)N[C@@H](Cc1ccc(Cl)cc1)C(N)=O`, the half-life at 500 µM worked out at 7.25 h in series [1] and 4.73 h in series [3]. Also, the Ki in series [2] stood at 0.0032 µM; in series [6], 2.03 µM. Also, in series [8], the result was inactive. Further, the figures for the AUC in series [4] and in series [5] were 650 and 1400, respectively. For the same compound, in series [7], the Ratio Ki is 635.
In the case of `C[C@@H](NC(=O)[C@@H](N)Cc1ccc(O)cc1)C(=O)NCC(=O)N[C@@H](Cc1c[nH]c2ccccc12)C(=O)N[C@@H](Cc1ccccc1)C(N)=O`, the half-life at 500 µM in series [1] turned out to be 3.66 h; in series [3], 2.51 h. The Ki came out at 0.0133 µM in series [2] and 4.05 µM in series [6]. Moreover, the results for the AUC in series [4] and in series [5] were 336 and 304, respectively. Besides, the Ratio Ki in series [7] came to 305.
Turning to `C[C@@H](NC(=O)[C@@H](N)Cc1ccc(O)cc1)C(=O)NCC(=O)N[C@@H](Cc1c[nH]c2ccccc12)C(=O)N[C@@H](Cc1ccc(Cl)cc1)C(N)=O`, the half-life at 500 µM in series [1] was determined as 4.2 h; in series [3], 2.84 h. Also, the figures for the Ki in series [2] and in series [6] were 0.0077 µM and 4.06 µM, respectively. Moreover, the AUC in series [4] was determined as 246; in series [5], 570. Further, the Ratio Ki in series [7] amounted to 528.
Consider `NC(=O)[C@H](Cc1ccccc1)NC(=O)[C@H](Cc1c[nH]c2ccccc12)NC(=O)[C@@H]1CCCN1C(=O)[C@@H](N)Cc1ccc(O)cc1`, for which the AUC in series [4] is 271; in series [5], 693.
